The target of one assay is urease (Canavalia ensiformis, UniProt P07374). Put plainly: In vitro urease inhibition assay. The assay is classed as biochemical.
Assay [1] in a line: DPPH radical scavenging antioxidant assay. The conditions noted are these: for Antioxidant activity % Inhibition ± SD: DPPH 300 μM, 37 °C, 30 minutes; for Antioxidant activity EC50: concentration required to scavenge 50% of DPPH; for Antioxidant activity (in words): DPPH. In a few lines: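 Test sample mixed with ethanolic DPPH radical solution (300 μM before mixing), incubated at 37 °C for 30 min, and absorbance read at 515 nm. Percent radical inhibition was calculated against a DMSO negative control, with ascorbic acid as the standard. EC50 is the sample concentration (μg ml−1) needed to scavenge 50% of DPPH.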

One may read the IC50 as the point on the concentration scale where inhibition reaches its midpoint.

Where two headings read alike, the source gives them in different places.

Chain of urease (P07374 whole entry, looked up): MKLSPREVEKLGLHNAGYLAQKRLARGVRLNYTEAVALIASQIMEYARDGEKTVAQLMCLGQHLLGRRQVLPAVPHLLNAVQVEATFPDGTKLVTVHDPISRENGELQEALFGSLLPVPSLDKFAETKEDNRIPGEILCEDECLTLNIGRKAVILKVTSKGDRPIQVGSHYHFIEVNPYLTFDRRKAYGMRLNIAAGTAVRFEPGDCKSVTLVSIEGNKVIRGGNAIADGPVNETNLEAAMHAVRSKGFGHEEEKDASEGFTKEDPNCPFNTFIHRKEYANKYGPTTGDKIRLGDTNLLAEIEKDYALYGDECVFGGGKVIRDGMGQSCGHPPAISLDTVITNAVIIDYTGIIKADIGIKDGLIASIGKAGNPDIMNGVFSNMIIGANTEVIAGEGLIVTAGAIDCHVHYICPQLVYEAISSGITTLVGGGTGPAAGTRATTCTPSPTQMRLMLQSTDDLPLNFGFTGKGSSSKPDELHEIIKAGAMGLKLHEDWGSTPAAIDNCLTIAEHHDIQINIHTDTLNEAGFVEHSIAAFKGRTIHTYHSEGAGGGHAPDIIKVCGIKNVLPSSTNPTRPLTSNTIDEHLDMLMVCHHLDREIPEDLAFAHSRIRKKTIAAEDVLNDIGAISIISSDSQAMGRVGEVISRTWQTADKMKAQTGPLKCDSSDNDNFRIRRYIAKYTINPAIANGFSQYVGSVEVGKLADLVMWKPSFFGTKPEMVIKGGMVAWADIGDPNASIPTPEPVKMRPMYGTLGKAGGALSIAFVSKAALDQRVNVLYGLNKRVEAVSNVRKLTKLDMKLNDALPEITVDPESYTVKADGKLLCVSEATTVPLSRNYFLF

Take `CC(=O)NO` [Acetohydroxamic acid, reference compound]: the concentration for half-maximal inhibition (IC50) on urease (read-out: Urease inhibition IC50 ± SD, indophenol method, 15 min at 30 °C, pH 8.2, triplicate) was 37 µM.

For the molecule `O=C1O[C@H]([C@@H](O)CO)C(O)=C1O` [Ascorbic acid, reference compound], in assay [1], the “Antioxidant activity % Inhibition ± SD” value was determined as 80% and the “Antioxidant activity EC50” value stood at 8.3 µg/mL.

At urease, `c1ccc2cc3[nH]c(-c4c[nH]c5ccccc45)nc3cc2c1` [Compound 1, 2-(1H-Indol-3-yl)-1H-naphtho[2,3-d]imidazole] yielded an IC50 of 92.3 ± 0.2 µM. In assay [1], the “Antioxidant activity (in words)” value is given as “excellent antioxidant activity”, the “Antioxidant activity % Inhibition ± SD” value was determined as 71.1 ± 0.01% and the “Antioxidant activity EC50” value was determined as 37.5 µg/mL.

With `CCOc1ccc(-c2nc3cc4ccccc4cc3[nH]2)cc1OC` [Compound 2, 2-(4-Ethoxy-3-methoxyphenyl)-1H-naphtho[2,3-d]imidazole], the IC50 against urease worked out at 73.5 ± 0.65 µM. For the same molecule, the “Antioxidant activity % Inhibition ± SD” value in assay [1] is reported as 43 ± 0.01%.

`COc1cc(-c2nc3cc4ccccc4cc3[nH]2)ccc1OC(C)=O` [Compound 3, 2-Methoxy-4-(1H-naphtho[2,3-d]imidazol-2-yl)phenyl acetate] yielded an IC50 at urease of 56.3 ± 0.78 µM. Moreover, in assay [1], the “Antioxidant activity (in words)” value is “excellent antioxidant activity”, the “Antioxidant activity % Inhibition ± SD” value was determined as 67.4 ± 0.01% and the “Antioxidant activity EC50” value came to 75 µg/mL.

At urease, `Oc1ccc(Cl)cc1-c1nc2cc3ccccc3cc2[nH]1` [Compound 4, 4-Chloro-2-(1H-naphtho[2,3-d]imidazol-2yl)phenol] showed an IC50 of 34.2 ± 0.72 µM. The “Antioxidant activity % Inhibition ± SD” value in assay [1] was 29 ± 0.01%.

`COc1cc(-c2nc3cc4ccccc4cc3[nH]2)cc(OC)c1O` [Compound 5, 2,6-Dimethoxy-4-(1H-naphtho[2,3-d]imidazol-2-yl)phenol]: the “Antioxidant activity % Inhibition ± SD” value in assay [1] was 12 ± 0.01%.

In the case of `COc1ccc(-c2nc3cc4ccccc4cc3[nH]2)cc1O` [Compound 6, 2-Methoxy-5-(1H-naphtho[2,3-d]imidazol-2-yl) phenol], in assay [1], the “Antioxidant activity (in words)” value is recorded as “excellent antioxidant activity”, the “Antioxidant activity % Inhibition ± SD” value turned out to be 71 ± 0.01% and the “Antioxidant activity EC50” value came to 37.5 µg/mL.

With `CCOc1cc(-c2nc3cc4ccccc4cc3[nH]2)ccc1OC` [Compound 7, 2-(3-Ethoxy-4-methoxyphenyl)-1H-naphtho[2,3-d]imidazole], in assay [1], the “Antioxidant activity % Inhibition ± SD” value is on record as 57.8 ± 0.01% and the “Antioxidant activity EC50” value worked out at 100 µg/mL.

In turn, `c1csc(-c2nc3cc4ccccc4cc3[nH]2)c1` [Compound 8, 2-(Thiophen-2-yl)-1H-naphtho[2,3-d]imidazole] had an IC50 at urease of 86.4 ± 0.78 µM. Besides, the “Antioxidant activity % Inhibition ± SD” value in assay [1] is 32 ± 0.01%.

In the case of `COc1ccc(-c2nc3cc4ccccc4cc3[nH]2)cc1OC` [Compound 9, 2-(3,4-Dimethoxyphenyl)-1H-naphtho[2,3-d]imidazole], the 50% inhibitory concentration (IC50) at urease was determined as 67.14 ± 0.67 µM. In assay [1], the “Antioxidant activity % Inhibition ± SD” value was found to be 57.8 ± 0.02% and the “Antioxidant activity EC50” value was 100 µg/mL.

`Oc1ccc(-c2nc3cc4ccccc4cc3[nH]2)c(O)c1O` [Compound 10, 4-(1H-Naphtho[2,3-d]imidazol-2-yl)benzene-1,2,3-triol]: in assay [1], the “Antioxidant activity % Inhibition ± SD” value is 57.9 ± 0.02% and the “Antioxidant activity EC50” value turned out to be 100 µg/mL.

As to `COc1ccc(Br)c(-c2nc3cc4ccccc4cc3[nH]2)c1O` [Compound 11, 3-Bromo-6-methoxy-2-(1H-naphtho[2,3-d]imidazol-2-yl)phenol], the IC50 against urease was 42.4 ± 0.65 µM. Further, in assay [1], the “Antioxidant activity (in words)” value is “excellent antioxidant activity”, the “Antioxidant activity % Inhibition ± SD” value was 71.1 ± 0.01% and the “Antioxidant activity EC50” value was 37.5 µg/mL.

For the molecule `c1ccc(-c2nc3cc4ccccc4cc3[nH]2)cc1` [Compound 12, 2-Phenyl-1H-naphtho[2,3-d]imidazole], in assay [1], the “Antioxidant activity % Inhibition ± SD” value worked out at 43 ± 0.01%.

For the molecule `COc1cc(-c2nc3cc4ccccc4cc3[nH]2)c(OC)cc1Br` [Compound 13, 2-(4-Bromo-2,5-dimethoxyphenyl)-1H-naphtho[2,3-d]imidazole], in assay [1], the “Antioxidant activity % Inhibition ± SD” value was determined as 57.7 ± 0.01% and the “Antioxidant activity EC50” value was determined as 100 µg/mL.

Regarding `Fc1cc(Br)ccc1-c1nc2cc3ccccc3cc2[nH]1` [Compound 14, 2-(4-Bromo-2-fluorophenyl)-1H-naphtho[2,3-d]imidazole], in assay [1], the “Antioxidant activity % Inhibition ± SD” value was found to be 23 ± 0.01%.

As to `Brc1cccc(-c2nc3cc4ccccc4cc3[nH]2)c1` [Compound 15, 2-(3-Bromophenyl)-1H-naphtho[2,3-d]imidazole], in assay [1], the “Antioxidant activity (in words)” value is reported as “excellent antioxidant activity”, the “Antioxidant activity % Inhibition ± SD” value is listed as 69.3 ± 0.01% and the “Antioxidant activity EC50” value turned out to be 75 µg/mL.
